Molecules are shown by their SMILES. A value given as a limit tells only on which side of the number the result lay.

The subject of the assay is HL-60. Kind of assay: Growth inhibition of human HL60 cells after 3 days by MTT assay. In kind it is functional, cell-based. Particulars: HL-60, 72 h. The method, boiled down: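 HL-60 human leukemia cells, […], seeded at 4000-5000 cells/well and […] before compound addition. Compounds tested at 0.01, 0.1, 1, 10 and 100 µg/mL for 3 days. MTT (5 mg/mL) added, formazan dissolved in DMSO after 4 h, OD read at 570 nm. Growth inhibition (%) = (OD_control − OD_treated)/OD_control × 100. Doxorubicin served as positive control.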
In general terms: Tetrazolium assays rely on reduction of a dye to a coloured formazan, in cell work by metabolically active cells.
What is called IC50 is the concentration that inhibits the measured activity by half. `OC/C=C\C#CC#CC/C=C\CCCCCCCCO` gave an IC50 of over 10 µM.
`CCCCCC/C=C/C=C/C#CC#C/C=C\CO` gave a 50% inhibitory concentration (IC50) of 11 µM.
As for `CCCCCCC/C=C\CC#CC#C/C=C\CO`, the IC50 amounted to 11 µM.
In the case of `CCCCC/C=C\CC#CC#C/C=C\CO` it was 11 µM; in that of `CC(=O)OC/C=C/C=C/C#CC/C=C\CCCCCCCCOC(C)=O`, over 10 µM.
The result for `CCCCCC/C=C/C=C/C#C/C=C/C=C/COC(C)=O` reads 11 µM.
`CCCCCCC/C=C\CC#C/C=C/C=C/COC(C)=O` came in with an IC50 of 11 µM. This lies in the double-digit micromolar range.
As for `OC/C=C/C=C/C#CC/C=C\CCCCCCCCO`, the IC50 is over 10 µM.
`CCCC/C=C/C=C/C#CC#C/C=C\CO` gave an IC50 of 11 µM.
In the case of `CCC[C@H](O)CC/C=C/C=C/C#CC#C/C=C\COC(C)=O` it was 9.4 µM; in that of `CCC[C@H](CC/C=C/C=C/C#CC#C/C=C\CO)OC(C)=O` [ACETYLBUPLEUROTOXIN], 11 µM.
`CCCC(=O)CC/C=C/C=C/C#CC#C/C=C\CO` [BUPLEURONOL] came in with an IC50 of 11 µM.
In the case of `CCC[C@H](O)CC/C=C/C=C/C#CC#C/C=C\CO` [BUPLEUROTOXIN], half-maximal inhibition (IC50) was put at 4.9 µM. Against the preceding compound, the IC50 is about 2.2-fold lower.

For the origin of these results see ChEMBL document CHEMBL1154823, “Polyacetylenes from Bupleurum longiradiatum” (J Nat Prod, 2009).
